Data: ChEMBL document CHEMBL1136442, “New anti-malarial peroxides with in vivo potency derived from spongean metabolites” (Bioorg Med Chem Lett, 2003)

How the values were obtained:
Plasmodium falciparum = assay: In vitro anti-malarial activity against Plasmodium falciparum; format: functional, organism-based
Outline: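 FCR3 strain (cycloguanil-resistant, Gambia) was sorbitol-synchronized and plated at ring stage (0.55% parasitemia, 2% hematocrit). Compound was added from DMSO stock diluted in complete medium (1% DMSO final). After 48 h at 37 °C, proliferation was scored on Giemsa smears, 10,000 erythrocytes per film, in triplicate. Quinine was the reference.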

Mus musculus [1] = assay: Survival days of the treated animal to that of control animal at a dose of 10 mg/kg; format: functional
KB 3-1 = assay: In vitro antimalarial activity against KB 3-1; format: functional, cell-based; conditions: Homo sapiens
Outline: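 Cytotoxicity was measured by colorimetric MTT assay, with mitomycin C as positive control.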

[2] = Selectivity index was determined; format: functional
Mus musculus [3] = assay: In vivo anti-malarial activity against Plasmodium berghei
Mus musculus [4] = species on record: Mus musculus; assay: In vitro anti-malarial activity in mice (Mus musculus) serum after 24 hr; format: functional, organism-based

Row | SMILES | IC50 (Plasmodium falciparum) | T/C (Mus musculus [1]) | IC50 (KB 3-1) | Selectivity index [2] | ED50 (Mus musculus [3]) | IC50 (Mus musculus [4])
1 | CCCCCC1(OC)CCC(CC(=O)NC)OO1 (centres undefined) | 520 nM | 118 | 5200 nM | 10 |  | 
2 | C[C@@H]1CC[C@H]2[C@@H](C)C(=O)O[C@@H]3O[C@@]4(C)CC[C@@H]1[C@]32OO4 [ARTEMISININ] |  |  |  |  | 5 mg/kg | 
3 | CCCCCC1(OC)CCC(CC(=O)O)OO1 (centres undefined) |  |  |  |  |  | > 1200 nM
4 | CCCCCC1(OC)CCC(CC(=O)NCCC)OO1 (centres undefined) | 310 nM | 138 | 12000 nM | 39 | 9.3 mg/kg | 
5 | CCCCCC1(OC)CCC(CC(=O)N(C)C)OO1 (centres undefined) | 310 nM | 95 | 4000 nM | 13 | 13 mg/kg | 
6 | CCCCCC1(OC)CCC(CC(=O)NCC)OO1 (centres undefined) | 540 nM | 125 | 14000 nM | 25 | 11 mg/kg | 
7 | CCCCCC1(OC)CCC(CC(=O)OC)OO1 (centres undefined) |  | 81 |  | 360 | > 30 mg/kg | 
8 | CCCCCC1(OC)CCC(CC(=O)N(CC)CC)OO1 (centres undefined) | 490 nM | 118 | 13000 nM | 27 | 20 mg/kg | 
